Experiments:
[1] = biological target: T1, Renin (Homo sapiens, UniProt P00797); assay: Inhibition of purified human renin (pH 6.0)
T1 sequence (P00797 whole entry): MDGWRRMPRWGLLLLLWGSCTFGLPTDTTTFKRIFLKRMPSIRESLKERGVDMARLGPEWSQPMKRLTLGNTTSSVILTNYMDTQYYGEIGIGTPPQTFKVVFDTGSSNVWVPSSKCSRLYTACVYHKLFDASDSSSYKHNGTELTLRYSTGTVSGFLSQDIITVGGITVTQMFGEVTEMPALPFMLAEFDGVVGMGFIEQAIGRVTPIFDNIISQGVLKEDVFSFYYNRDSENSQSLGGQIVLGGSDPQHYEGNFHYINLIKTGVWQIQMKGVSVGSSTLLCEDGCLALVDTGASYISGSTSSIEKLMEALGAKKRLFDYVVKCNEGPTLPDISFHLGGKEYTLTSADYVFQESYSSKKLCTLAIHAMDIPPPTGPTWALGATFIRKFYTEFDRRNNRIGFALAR

[2] = biological target: T1, Renin; assay: Inhibition of human plasma renin (pH 7.4); assay type: cell-free
Summary of the method: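 Plasma renin assay at pH 7.4, adapted from an earlier method: 0.10 M HEPES buffer in place of maleate, incubation lengthened to 2.5 h, and angiotensin I measured by radioimmunoassay on the whole incubation sample. IC50 reported in nM.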

[3] = test system: chymotrypsin; assay: The compound was tested […] for chymotrypsin susceptibility (degradation); assay type: ADME
[4] = biological target: T2, Cathepsin D (Bos taurus) (UniProt P80209); assay: Inhibition of bovine cathepsin D at 1*10e-5; details: concentration not given here
T2 sequence (whole entry): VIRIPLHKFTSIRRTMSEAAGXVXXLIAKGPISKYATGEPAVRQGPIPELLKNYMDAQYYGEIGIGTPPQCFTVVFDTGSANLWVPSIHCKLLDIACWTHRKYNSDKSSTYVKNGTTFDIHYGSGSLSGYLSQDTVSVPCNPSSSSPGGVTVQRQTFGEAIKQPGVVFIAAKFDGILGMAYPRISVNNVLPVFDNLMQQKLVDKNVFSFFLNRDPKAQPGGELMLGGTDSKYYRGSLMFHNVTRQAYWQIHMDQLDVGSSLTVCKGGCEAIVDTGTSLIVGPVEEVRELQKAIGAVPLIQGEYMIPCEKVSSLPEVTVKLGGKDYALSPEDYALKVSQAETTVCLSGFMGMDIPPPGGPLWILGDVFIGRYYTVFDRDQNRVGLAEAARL

[5] = (§1) Ratio of IC50 value for human plasma renin(pH 7.4) and purified human renin(pH 6.0)
[6] = biological target: Pepsin A (Sus scrofa) (UniProt P00791); assay: Inhibition of porcine pepsin enzyme at 1*10e-5; details: concentration not given here
Sequence of Pepsin A (Sus scrofa) (P00791 60-385 limits assumed): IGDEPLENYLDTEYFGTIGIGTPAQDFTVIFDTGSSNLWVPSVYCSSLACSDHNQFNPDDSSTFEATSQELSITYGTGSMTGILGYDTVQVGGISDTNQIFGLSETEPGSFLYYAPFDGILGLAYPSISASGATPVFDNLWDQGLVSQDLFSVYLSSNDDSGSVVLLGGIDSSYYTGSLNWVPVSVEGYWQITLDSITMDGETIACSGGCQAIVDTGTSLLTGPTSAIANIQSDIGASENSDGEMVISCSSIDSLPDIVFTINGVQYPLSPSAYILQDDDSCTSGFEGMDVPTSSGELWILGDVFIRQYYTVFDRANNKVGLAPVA

[7] = as §1; assay type: functional

| IC50 [1] [pM] | IC50 [2] [pM] | half-life [3] [min] | inhibition [4] [%] | Ratio [5] | inhibition [6] [%] | Compound | Ratio [7] |
| --- | --- | --- | --- | --- | --- | --- | --- |
| 760 | 2400 | 727 | – | – | – | COc1ccc(C[C@H](NC(=O)N2CCOCC2)C(=O)N[C@@H](Cc2cnc[nH]2)C(=O)N[C@@H](CC2CCCCC2)[C@@H](O)[C@@H](O)CC(C)C)cc1 | – |
| 550 | 980 | 34.3 | – | – | – | CC(C)C[C@H](O)[C@H](O)[C@H](CC1CCCCC1)NC(=O)[C@H](Cc1cnc[nH]1)NC(=O)[C@H](Cc1ccccc1)NC(=O)N(C)CCO | – |
| – | – | – | 0 | 2.5 | 0 | CC(C)C[C@H](O)[C@H](O)[C@H](CC1CCCCC1)NC(=O)[C@H](Cc1c[nH]cn1)NC(=O)[C@H](Cc1ccccc1)NC(=O)N1CCOCC1 | – |
| – | – | – | 3 | – | 4 | COc1ccc(C[C@H](NC(=O)N2CCOCC2)C(=O)N[C@@H](Cc2c[nH]cn2)C(=O)N[C@@H](CC2CCCCC2)[C@@H](O)[C@@H](O)CC(C)C)cc1 | 3.2 |
| 580 | 5300 | – | 0 | – | 0 | CC(C)C[C@H](O)[C@H](O)[C@H](CC1CCCCC1)NC(=O)[C@H](Cc1c[nH]cn1)NC(=O)/C(=C/c1ccccc1)NC(=O)N1CCOCC1 | 9.1 |
| 300 | 2000 | 9.6 | 0 | – | 6 | CC(C)C[C@H](O)[C@H](O)[C@H](CC1CCCCC1)NC(=O)[C@H](Cc1c[nH]cn1)NC(=O)[C@H](CCc1ccccc1)NC(=O)N1CCOCC1 | 6.7 |
| 790 | 2100 | 1260 | 0 | – | 8 | CC(C)C[C@H](O)[C@H](O)[C@H](CC1CCCCC1)NC(=O)[C@H](Cc1c[nH]cn1)NC(=O)/C(=C/c1ccccc1)CC(=O)N1CCOCC1 | 2.7 |
| 820 | 3000 | 233 | 0 | – | 0 | CC(C)C[C@H](O)[C@H](O)[C@H](CC1CCCCC1)NC(=O)[C@H](Cc1c[nH]cn1)NC(=O)[C@H](Cc1ccccc1)OC(=O)N1CCOCC1 | 3.7 |
| 2600 | 65000 | – | – | – | – | CC(C)C[C@H](O)[C@H](O)[C@H](CC1CCCCC1)NC(=O)[C@H](Cc1cnc[nH]1)NC(=O)[C@@H](NC(=O)N1CCOCC1)C(C)(C)c1ccccc1 | – |
| – | – | – | 3 | – | 3 | CC(C)C[C@H](O)[C@H](O)[C@H](CC1CCCCC1)NC(=O)[C@H](Cc1c[nH]cn1)NC(=O)[C@@H](NC(=O)N1CCOCC1)C(C)(C)c1ccccc1 | 25 |
| 500 | 3300 | 17.5 | 3 | – | 11 | CC(C)C[C@H](O)[C@H](O)[C@H](CC1CCCCC1)NC(=O)[C@H](Cc1c[nH]cn1)NC(=O)[C@H](Cc1ccccc1)NC(=O)N(C)C | 6.6 |
| 14000 | 140000 | – | 1 | – | 2 | CC(C)C[C@H](O)[C@H](O)[C@H](CC1CCCCC1)NC(=O)[C@H](Cc1c[nH]cn1)NC(=O)[C@@H](Cc1ccccc1)NC(=O)N1CCOCC1 | 10 |
| – | – | – | 0 | – | 3 | CC(C)C[C@H](O)[C@H](O)[C@H](CC1CCCCC1)NC(=O)[C@H](Cc1c[nH]cn1)NC(=O)[C@H](Cc1ccccc1)NC(=O)N(C)CCO | 1.8 |
| 420 | 680 | 3.3 | 2 | – | 4 | CC(C)C[C@H](O)[C@H](O)[C@H](CC1CCCCC1)NC(=O)[C@H](Cc1c[nH]cn1)NC(=O)[C@H](Cc1ccccc1)NC(=O)N1CCC(O)CC1 | 1.6 |
| 350 | 890 | 2.2 | – | – | – | CC(C)C[C@H](O)[C@H](O)[C@H](CC1CCCCC1)NC(=O)[C@H](Cc1cnc[nH]1)NC(=O)[C@H](Cc1ccccc1)NC(=O)N1CCOCC1 | – |
| 940 | 2500 | – | 0 | – | 0 | CC(C)C[C@H](O)[C@H](O)[C@H](CC1CCCCC1)NC(=O)[C@H](Cc1c[nH]cn1)N(C)C(=O)[C@H](Cc1ccccc1)NC(=O)N1CCOCC1 | 2.7 |
| 290 | 1300 | 227 | 0 | 4.5 | 0 | CC(C)C[C@H](O)[C@H](O)[C@H](CC1CCCCC1)NC(=O)[C@H](Cc1c[nH]cn1)NC(=O)[C@@H](CC(=O)N1CCOCC1)Cc1ccccc1 | – |

| Compound | IC50 [1] [pM] | IC50 [2] [pM] | half-life [3] [min] | inhibition [4] [%] | Ratio [5] | inhibition [6] [%] | Ratio [7] |
| --- | --- | --- | --- | --- | --- | --- | --- |
| CC(C)C[C@H](O)[C@H](O)[C@H](CC1CCCCC1)NC(=O)[C@H](Cc1c[nH]cn1)NC(=O)[C@H](Cc1ccccc1)NC(=O)N1CCNCC1 | – | 4500 | 6.9 | 0 | – | 0 | 6.9 |
